Our source for the MIC and IC50 values is ChEMBL document CHEMBL4699633, “Total Syntheses of Prenylated Isoflavones from Erythrina sacleuxii and Their Antibacterial Activity: 5-Deoxy-3'-prenylbiochanin A and Erysubin F” (J Nat Prod, 2020).

By MIC is commonly meant the smallest concentration in the dilution series that meets the test's criterion for growth inhibition. As usually defined, the IC50 is the midpoint of a concentration-inhibition curve. Read a low IC50 as greater potency in that assay.

Test [1] concerns Listeria monocytogenes. Description: Antibacterial activity against Listeria monocytogenes assessed as reduction in microbial growth measured every 5 mins for 24 hrs. Type of test: functional.
Test [2] relates to Plasmodium falciparum. Description: Antiplasmodial activity against chloroquine-sensitive Plasmodium falciparum D6 by [3H]-hypoxanthine incorporation assay. Type of test: functional, organism-based.
In test [3] the test system is Salmonella enterica subsp. enterica. The test can be described thus: Antibacterial activity against Salmonella enterica subsp.enterica NCTC 13349 assessed as reduction in microbial growth after 18 hrs by agar dilution method. Type of test: functional. The gist of the method: (§1)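 Agar dilution on Mueller Hinton agar; compounds dissolved in DMSO, 2-fold serial dilutions in solvent added to agar (DMSO 1% v/v final). Inocula from overnight cultures, adjusted photometrically. Plates incubated aerobically at 37 °C for 18 h. Vancomycin or ampicillin as positive controls, DMSO-only plates as negative controls.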

Test [4] relates to Staphylococcus aureus. The test can be described thus: Antibacterial activity against methicilin-resistant Staphylococcus aureus ATCC 43300 assessed as reduction in microbial growth after 18 hrs by agar dilution method. Type of test: functional. The method, boiled down:
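MRSA ATCC 43300 tested by standardized agar dilution. Compounds dissolved in DMSO and 2-fold serially diluted in solvent, then added to Mueller Hinton agar at 1% v/v DMSO final. Inoculum from overnight culture, photometrically adjusted. Plates incubated aerobically at 37 °C for 18 h. Vancomycin served as positive control. DMSO-only (1% v/v) plates served as negative control. Read-out was MIC.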

Test [5] deals with Escherichia coli. Description: Antibacterial activity against Escherichia coli ATCC 25922 assessed as reduction in microbial growth after 18 hrs by agar dilution method. Type of test: functional. The gist of the method:
as §1
(In agar dilution the substance is mixed into plates at graded concentrations.)

Test [6] relates to Plasmodium falciparum. Description: Antiplasmodial activity against chloroquine-resistant Plasmodium falciparum W2 by [3H]-hypoxanthine incorporation assay. Type of test: functional, organism-based.
Test [7] deals with Candida albicans. The test can be described thus: Antifungal activity against Candida albicans ATCC 90028 assessed as reduction in microbial growth after 48 hrs by agar dilution method. Type of test: functional. The method, boiled down:
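Agar dilution in yeast extract peptone dextrose (YPD) agar; compounds in DMSO, 2-fold serial dilutions added to medium (DMSO 1% v/v final). Inoculum from overnight culture, adjusted photometrically. Plates incubated at 30 °C for 48 h. Amphotericin B as positive control, DMSO-only plates as negative control.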

Test [8] concerns Staphylococcus aureus. The test can be described thus: Antibacterial activity against methicillin-resistant Staphylococcus aureus assessed as reduction in microbial growth after 24 hrs by two-fold serial dilution method. Type of test: functional.
The test system of test [9] is Mycobacterium tuberculosis. Description: Antimycobacterial activity against Mycobacterium tuberculosis. Type of test: functional.

The structures appear in SMILES notation. Converted amounts (≈) assume the structure as drawn.

As to `CC(C)=CCc1c(O)cc(O)c2c(=O)c(-c3ccc(O)cc3)coc12`, the MIC in test [1] is greater than 148 µM.
As to `COc1ccc(-c2coc3cc(O)ccc3c2=O)cc1CC=C(C)C`, the IC50 in [2] and in test [6] was 20 µM each time. Moreover, the minimal inhibitory concentration (MIC) in [3] is greater than 190 µM; in test [4] it was greater than 155 µM; in [5] it was greater than 95.1 µM; in [7], greater than 95.1 µM.
Turning to `CC(C)=CCc1cc(-c2cc(=O)c3ccc(O)c(CC=C(C)C)c3o2)ccc1O`, the MIC in test [3] is greater than 82 µM; in test [4], 20.5 µM; in test [5] it was greater than 82 µM; in test [7] it was greater than 82 µM.
`C[C@@H]1[C@H](O)[C@@H](C)/C=C/C=C/C=C/C=C/C=C/C=C/C=C/[C@H](O[C@@H]2O[C@H](C)[C@@H](O)[C@H](N)[C@@H]2O)C[C@@H]2O[C@](O)(C[C@@H](O)C[C@@H](O)[C@H](O)CC[C@@H](O)C[C@@H](O)CC(=O)O[C@H]1C)C[C@H](O)[C@H]2C(=O)O` [AMPHOTERICIN B]: the minimum inhibitory concentration (MIC) in test [7] is 0.5 µM.
For the compound `CC1(C)S[C@@H]2[C@H](NC(=O)[C@H](N)c3ccccc3)C(=O)N2[C@H]1C(=O)O` [AMPICILLIN], the minimum inhibitory concentration (MIC) in test [3] and in test [5] was 11.4 µM throughout.
Regarding `CC(C)=CCc1cc(-c2coc3cc(O)cc(O)c3c2=O)ccc1O` [CORYLIN], the MIC in [1] stood at 59.1 µM.
As to `CC(C)=CCc1cc(-c2coc3c(CC=C(C)C)c(O)ccc3c2=O)ccc1O` [ERYSUBIN F], the MIC in test [3] was greater than 82 µM; in [8] it was 256 µM; in [9] it was 32 µM (≈ 12.5 µg/mL); in test [4] it was 15.4 µM; in test [5], greater than 82 µM; in test [7], greater than 82 µM.
As to `CN[C@H](CC(C)C)C(=O)N[C@H]1C(=O)N[C@@H](CC(N)=O)C(=O)N[C@H]2C(=O)N[C@H]3C(=O)N[C@H](C(=O)N[C@H](C(=O)O)c4cc(O)cc(O)c4-c4cc3ccc4O)[C@H](O)c3ccc(c(Cl)c3)Oc3cc2cc(c3O[C@@H]2O[C@H](CO)[C@@H](O)[C@H](O)[C@H]2O[C@H]2C[C@](C)(N)[C@H](O)[C@H](C)O2)Oc2ccc(cc2Cl)[C@H]1O` [VANCOMYCIN], the minimum inhibitory concentration (MIC) in test [4] stood at 0.5 µM.
As to `CC(C)=CCc1c(O)cc2occ(-c3ccc(O)cc3)c(=O)c2c1O` [WIGHTEONE], in test [1], the MIC was found to be 29.6 µM.
